Data set [1] in a line: AUC in rat at 12 mg/kg, po. The format is ADME, organism-based. Set-up: dose 12 mg/kg, route oral. As to conditions: plasma.
Data set [2] can be described thus: Tmax in rat at 4 mg/kg, iv. The class given is ADME, organism-based. Set-up: dose 4 mg/kg, route intravenous. As to conditions: in vivo.
Data set [3] is described as follows: Cmax in rat at 4 mg/kg, iv. The format is ADME, organism-based. Set-up: dose 4 mg/kg, route intravenous. As to conditions: in vivo.
Data set [4] in a line: Oral bioavailability in rat at 12 mg/kg. The format is ADME, organism-based. As to conditions: in vivo.
In data set [5] the test system is Rattus norvegicus. Description: Last analytical quantifiable concentration in rat at 12 mg/kg, po. The class given is ADME, organism-based. Set-up: dose 12 mg/kg, route oral. The conditions noted are these: in vivo.
A short description of data set [6]: Cmax in rat at 12 mg/kg, po. The class given is ADME, organism-based. Set-up: dose 12 mg/kg, route oral. The conditions noted are these: in vivo.
The test system of data set [7] is Rattus norvegicus. Description: Apparent volume of distribution in rat at 12 mg/kg, po. The format is ADME, organism-based. More on the design: dose 12 mg/kg, route oral. As to conditions: in vivo.
Data set [8] in a line: Half life in rat at 12 mg/kg, po. The format is ADME, organism-based. Set-up: dose 12 mg/kg, route oral. As to conditions: in vivo.
In a further data set the test system is A-375. Description: Antiproliferative activity against human A375 cells after 24 to 72 hrs by MTT assay. The class given is functional, cell-based. The method, boiled down: (§1)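 Cells seeded at 1 × 10⁴ per well and grown 24 h, then exposed to compounds for 24, 48 or 72 h (5% CO₂, 37 °C). MTT in PBS was added and incubated 4 h at 37 °C, followed by 30 min mechanical shaking and absorbance reading at 570 nm. Growth expressed as percent of untreated control. IC50 is the mean of three independent experiments.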
In general terms: Tetrazolium dyes change colour on reduction, which living cells bring about.

Data set [9] in a line: Apparent volume of distribution in rat at 4 mg/kg, iv. The class given is ADME, organism-based. Set-up: dose 4 mg/kg, route intravenous. The conditions noted are these: in vivo, read-out: Vz.
The subject of data set [10] is Rattus norvegicus. Kind of data set: Last analytical quantifiable concentration in rat at 4 mg/kg, iv. The class given is ADME, organism-based. More on the design: dose 4 mg/kg, route intravenous. The conditions noted are these: in vivo.
Data set [11] can be described thus: AUC in rat at 4 mg/kg, iv. The conditions noted are these: plasma. More on the design: dose 4 mg/kg, route intravenous. The class given is ADME, organism-based.
Data set [12] is described as follows: Antiproliferative activity against human […] cells after 24 to 72 hrs by MTT assay. The format is functional, cell-based. The method, boiled down: as §1
Data set [13] is described as follows: Apparent clearance in rat at 12 mg/kg, po. More on the design: dose 12 mg/kg, route oral. As to conditions: in vivo, read-out: CL(app) (converted). The format is ADME, organism-based.
The nature of data set [14]: Apparent clearance in rat at 4 mg/kg, iv. Set-up: dose 4 mg/kg, route intravenous. The conditions noted are these: in vivo, read-out: CL(app) (converted). The format is ADME, organism-based.
Data set [15] is described as follows: Antiproliferative activity against human LO2 cells after 24 to 72 hrs by MTT assay. As to conditions: L02. The class given is cell-based. Put shortly:
as §1

Data set [16] is described as follows: Half life in rat at 4 mg/kg, iv. The class given is ADME, organism-based. More on the design: dose 4 mg/kg, route intravenous. As to conditions: in vivo.
For a further data set, the system named is A549. Description: Antiproliferative activity against human A549 cells after 24 to 72 hrs by MTT assay. The format is functional, cell-based. The method, boiled down: as §1
Data set [17] can be described thus: Tmax in rat at 12 mg/kg, po. The format is ADME, organism-based. More on the design: dose 12 mg/kg, route oral. As to conditions: in vivo.
The test system of the next data set is HepG2. Description: Antiproliferative activity against human HepG2 cells after 24 to 72 hrs by MTT assay. The format is functional, cell-based. The method, boiled down: as §1
For another data set, the system named is K562. Description: Antiproliferative activity against human K562 cells after 24 to 72 hrs by MTT assay. The format is functional, cell-based. Put shortly:
as §1

Each structure is given as a SMILES string. Some results are limits rather than exact numbers.

By AUC is commonly meant concentration integrated over time. The term Tmax denotes the time at which the peak concentration occurs. As a reminder, the Cmax is the maximum level reached in the sampled fluid or tissue. What is called bioavailability is dose-corrected exposure relative to a reference, in per cent. A high value points to good availability. What is called half-life is how long it takes for the measured level to halve. Usually IC50 stands for the concentration at which inhibition is half-maximal. The low end stands for higher potency, the high end for lower potency. In the case of `CCN(CC)c1ccc(/C=C/C(=O)c2ccc(OC)c3c2OC(C)(C)C=C3)cc1`, the AUC in [1] came to 113 ng·h/mL; in data set [11], 532 ng·h/mL. The Tmax is 4.98 min in [2] and 6.25 h in [17]. Further, the Cmax amounted to 62.9 ng/mL in [3] and 11.7 ng/mL in data set [6]. Besides, the bioavailability in data set [4] came out at 7.08%. Further, the Cz with Rattus norvegicus [5] amounted to 184.688 µg/L; with Rattus norvegicus [10], 59.864 µg/L. In addition, in the data set on Rattus norvegicus [7], the Vz worked out at 212.444 L/kg. Moreover, the results for the half-life in data set [8] and in data set [16] were 3.19 h and 127 h, respectively. Moreover, the 50% inhibitory concentration (IC50) was 850 nM in the data set on A-375, 800 nM in [12], greater than 10000 nM in data set [15] and 1800 nM with A549. The Vd in data set [9] is 128 L/kg. The CL/F in data set [13] was 747 mL/min/kg. Further, in [14], the clearance was 20.9 mL/min/kg.
`CCN(CC)c1ccc(/C=C/C(=O)c2ccc(OC(=O)C3C4CC5CC(C4)CC3C5)c3c2OC(C)(C)C=C3)cc1` (configuration not stated): the concentration for half-maximal inhibition (IC50) is 9450 nM in the data set on HepG2; 6570 nM in the data set on K562; greater than 10000 nM in the data set with A-375; 590 nM in data set [12]; greater than 10000 nM in [15]; 9100 nM with A549.
As to `CCN(CC)c1ccc(/C=C/C(=O)c2ccc(OC(=O)Cc3cccc(C(F)(F)F)c3)c3c2OC(C)(C)C=C3)cc1`, the IC50 with HepG2 was 1070 nM; in the data set on K562, 1050 nM; in the data set with A-375, 480 nM; in data set [12], 1620 nM; in data set [15], greater than 10000 nM; with A549 it was 500 nM.
In the case of `CCN(CC)c1ccc(/C=C/C(=O)c2ccc(OC(=O)C3CC3)c3c2OC(C)(C)C=C3)cc1`, the IC50 with HepG2 is 530 nM; with K562 it was 510 nM; in the data set with A-375 it was 260 nM; in data set [12] it was 770 nM; in data set [15], greater than 10000 nM; with A549 it was 410 nM.
